Here are results for 75 variants from the RNAGym collection of RNA variant scans (doi:10.1126/science.aae0568).

This sample holds only a part of the variants without activity. Where only a bound is given, the exact number is not on record here.

The chains are these.
B1: tRNA (parent)
chain: GUUCCGUUGGCGUAAUGGUAACGCGUCUCCCUCCUAAGGAGAAGACUGCGGGUUCGAGUCCCGUACGGAACG

Variants of B1 are the subject of the data set. Put plainly: yeast fitness relative to wild type (ratio to wild type); higher = fitter; tRNA-Arg(CCU), competitive growth, 37 C, YPD. Summed up:
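Amplicons of the tRNA-Arg(CCU) gene were sequenced, 100-nucleotide paired-end, from the start population and from each end population of a pooled yeast competition. The competition, in six parallel replicates, lasted 24 hours in YPD at 37°C. Fitness relative to wild type was calculated from changes in genotype frequencies. Genotypes had to have ≥ 100 starting reads, and estimates < 0.5 were set to 0.5.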
For GUUCCGCUGGCGUAAUGGUAACGCGUCUCCCUCCUAAGGAGAAGACUCCGGGUUCGAGUCGCGUUCGGAACG, the yeast fitness is at most 0.5.
To GUUCCGCUGGCGUAAUGGUAACGCGUCUCCCUCCUAAGGAGAAGACUGCGGGUUCAAGUCCCGUACGGAACG belongs 0.977.
With GUUCCGCUGGCGUAAUGGUAACGCGUCUCCCUCCUAAGGAGAAGACUGCGGGUUCCAGUCCCGUACGGAACG, the yeast fitness came out at 0.692.
To GUUCCGCUGGCGUAAUGGUAACACGUCUCCCUGCUAAGGAGAAGACUGCGGGUUCGAGUCCCGUACGGAACG belongs at most 0.5; to GUUCCGCUGGCGUAAUGGUAACGCGUCUCCCUCCUAAGGAGAAGACUACGGGUAGGAGUCCCGUUCGGAACG, at most 0.5.
Take GUUCCGCUGGCGUAAUGGUAACGCGUCUCCCUCCUAAGGAGAAGACUGCGGGUUGGAGUCCCGUACGGAACG: the yeast fitness was 0.628.
To GUUCCGCUGGCGUAAUGGUAACGCGUCUCCCUCCUAAGGAGAAGACUGCGGGUUAGAGUCCCGUACGGAACG belongs 0.567; to GUUCCGCUGGCAUAAUGGUAACGCGUCUCCCUCCUAAGGAGAAGCCUGUGGGUUCGAGUCGCGUCCGGAACG, at most 0.5; to GUUCCGCUGACGUAAUGGUAACGCGUCUCCCUCCUAAGGAGAAGACUGCCGGUUCGAGUCCCGUACGGAACG, at most 0.5.
To GUUCCGCUGGCGUAAUGGUAACGCGUCUCCCUCCUAAGGAGAAGACUACGGGUUCGAGUCCCGUACGGCACG belongs 0.695; to GUUCCGCUGGCGUAAUGGUAACGCGUCUCCCUCCUAAGGAGAAGACUGCGGGUUCGAGUCCUGUAGGGAACG, at most 0.5.
To GUUCCGCUGGCGUAAUGGUAACGCGUCUCCCUCCUAAGGAGAAGACUGUGGGUUCAAGUCCCGUCCGGAACG belongs 0.607; to GUUCCGCUGGCGUAAAGGUAACGCGUCACCCUCCUAAGGAGAAGACUGCGGGUUCGAGUCCCGUACGGAACG, at most 0.5.
Regarding GUUCCGCUGGCGUAAUGGUAACGCGUCUCCCUCCUAAGGAACAGACUGCCGGUUCGAGUCCCGUACGGACCG, the yeast fitness is at most 0.5.
To GUUCCGCUGGCGUAAUGGUAACGCGUCUCCCUCCUAAGGAACAGACUGCCGGUUCGAGUCCCAUACGGAGCG belongs 0.555; to GUUCCGCUGACGUAAUGGUAACGCGUCUCGCUCCUACGGAGAAGACUGCGGGUUCGAGUCCCGUACGGAACG, 0.554.
To GUUCCGCUAGCGUAAUGGUAACGGGUCUCCCUCCUAAGGAGAAGUCUGAGGGAUCGAGUCCCGUACGGAACG belongs 0.681.
Consider GUUCCGCUGGCGUAAUGGUAACGCGUCUCCCUCCUAAGGAGAAGACUGCGGGUUCGAGUCACGUACGGAACG, for which the yeast fitness is 0.678.
For GUUCCGCUGGCGUAAUGGUAACCCGUCUCCCUCCUAAGGAGAAGACUGCGGAUUCGAGUCCCGUACGGAACG, the yeast fitness was 0.591.
GUUCCGCUGGCGUAAUGGUAACGCGUCUCCCUCCUAAGGAGAAGACUGUGGGUUAGAGUCCCGUACGGAACG: the yeast fitness is at most 0.5.
Take GUUCCGCUGGCGUAAAGGUAACGCGUCUCCCUCCUAAGGACAAGACUGCGGGUUCGAGUCCCGUACGGAACG: the yeast fitness was determined as 0.613.
Turning to GUUCCGCUGGCGUAAUGGUAACGCGUCUCCCUCCUAAGGAACAGACUGCCGGUUCGAGUCCCGUACGGUACG, the yeast fitness is 0.556.
To GUUCCGCUGGCGUAAUGGGAACGCGUCUCCCUCCUAAGGAGAAGACUGCGGGUUCGAGUCGUGUACGGAACG belongs 0.514; to GUUCCGCUGGCCUAAUGGUAACGCGUCUCCCACCUAAGAAGAAGACUGGGGGUUCGAGUCCCGUACGGAACG, 0.602; to GUUCCGCUGGCGUAAUGGUAACGCGUCUCCCUCCUAACGAGAAGACUGAGGGUUCAAGUCGCGUACGGAACG, at most 0.5.
Consider GUUCCGCUGGCGUAACGGUAUAGCGUCUCCCUCCUAAGGAGAAGACUGUCGGUUCGAGUCCCGUACGGUACG, for which the yeast fitness was at most 0.5.
GUUCCGCUGGCAGCAUGGUAACGCGUCUCCCUCCCAAGGAGAAGACUGUGGGUUCGAGUCCCGUACGGAACG: the yeast fitness was at most 0.5.
GUUCCGCUGGCGUAAUGGUAACGCGUCUCCCUCCUAAGAAGAAGACUGCGGGUUCGAGUCCCGUACGGAACG: the yeast fitness is 0.913.
In the case of GUUCCGCUGGCGUAAUGGUAACGCGUCUCCCUCCUAAGGAGAAGACUGCGAGUUCGAGUCCGGUGCGGAACG, the yeast fitness is at most 0.5.
GUUCCGCUGGCGUAAUGGUAACGCGUCUCCCUCCUAAGGAACAGACUGCCGGUUCGAGUCCCGUUCGGAACG: the yeast fitness is at most 0.5.
For the variant GUUCCGCUGGCGUAAUGGUAACGCGUCUCCCUCCUAAGGAACAGACUGCCGGUUCGAGUCCCGUCCGGAACG, the yeast fitness is at most 0.5.
Turning to GUUCCGCUGGCGUAAUGGUAACGCGUCUCCCUCCUAAGGAACAGACUGCCGAUUCGAGUCCCGUACGGAGCG, the yeast fitness is at most 0.5.
As to GUUCCGCUGGCGUAAUGGUAACGCGUCUCCCUCCUAAGGAGAAGACUGCGGGUUCGAGUCCCGUACGCUACG, the yeast fitness was determined as 0.612.
To GUUCCGCUGGCGUAAUGGAAACGCGUCUCCCUCCUAAGGAGAAGACUGCGGGUUCGAGUCCAGUACCGAACG belongs at most 0.5.
To GUUCCGCUGGCGUAAUGGUAACGCGUCUCCCUCCUAACGAGAAGACUGAGGGUUCGAGUCCCGUACGGAACG belongs 0.618; to GUUCCGCUGGCGUAAUGGUAACGCGUCACCCUCCUAGGGAGAAGAUCGCGGGUUCGAGUCCCGUACGGAACG, at most 0.5; to GUUCCGCUGGCGUAAUGGUAACGCGUCUCCCUCCUAAGGAGAAGACUGAGGGUUCGAGUCCCGUACUGAACG, 0.59.
To GUUCCGCUGCCGUAAUGGUAACGCGUCUCCCUCCUAAGGAGACGACUGCGGGUUCGAGUCCCGUACGGAACG belongs 0.549; to GUUCCGCUGGCGUAAUGGUAACCCGUCUCCCUCCUAAGGAGAAGACUGCGGGUUCGAGUCCCGUACGGAACG, 0.671; to GUUCCGCUGGCGUAAUGGUAACGCGUCUCCCUCCUAAGGAGAAGACUGCGGGUUCGAGUCCCGUACGCAACG, 0.876.
On to GUUCCGCUGGCGUAAUGGUAACGCGUCUCCCUCCUAAGGAGAAGACUGCGCGUUCGUGUCCCGUACGGAACG, for which the yeast fitness is at most 0.5.
For the variant GUUCCGCUGGCGUAAGGGUAACGCGUCACCCUCCUAAGGAGAAGACUGGGGGUUCGCGUCCCGUACUGAACG, the yeast fitness was at most 0.5.
To GUUCCGCUGGCGUAAUGGUAACGCCUCUCGCUUCUAAGGAGAAGGCGGCCGGUUCGAGUCCCAUACGGAACG belongs at most 0.5; to GUUCCGCUGGCGUAAUGGUAACGCGUCUCCCUCCUAAGGAACAGACUGCCGGUUCGAGUCCCGUACUGAACG, at most 0.5; to GUUCCGCUGGCGUAAUGAUAACGCGUCUCUCUCAUAAGGAGAAGACUGCGGGUUCGAGUCCCGUACGGAACG, at most 0.5.
As for GUUCCGCUGGCGAAAUGGUAACGUGUCUCCCUCCUAAGGAGAAGACUGCGAGUUCGAGACCCGUCCGGAACG, the yeast fitness came to 0.642.
As for GUUCCGCUGGCGUAAUGGUAACGCGUCUCCCUCCUAAGGAGAAGACUGCGGGUUCGAGUCGCGUCCGGAACG, the yeast fitness was at most 0.5.
As for GUUCCGCUGGCGUAAUGGUAACGCGUCUCCCUCCUAAGGAGAAGACUGCGGGUUCGAGUCGCGUGCGGAACG, the yeast fitness is 0.57.
To GUUCCGCUGGCGUAAUGCUAACGCGUCUCCCUCCUAAGGAGAAGACUGCGGGUUCGAGGCCCGUACGGAACG belongs at most 0.5; to GUUCCGCUGGCGUAAUGGCAACGCGCCUCCCUCUUAAGGAGAAGACUGCGGAUUCGAGACCCCUACGGAACG, at most 0.5.
In the case of GUUCCGCUGGCGUAACGGUAACGCGUCUCCCUCCUAAGGAGAAGACUGCGGGUUCGAGUCCCGUACGGAACG, the yeast fitness came to 0.831.
With GUUCCGCUGGCGUAAUGGUAACGCAUCACCCUCCUAAGGAGAAGACUCCGGGUUCGAGUCCCGUACGGACCG, the yeast fitness was at most 0.5.
To GUUCCGCUGGCGUAAUGAUAACGCGUCUCCAUCCUAAGGAGAAGACUGCGGGUUCCAGUCCCGUACGGAACG belongs at most 0.5.
To GUUCCGCUGGCGUAAUGGUAACGCGUCUCCCUCCUAAGGAGAAGACUGCGGGUUCGACUCCCGUAAGGAACG belongs 0.584.
Regarding GUUCCGCUGGCGUAAUGGUAACGCGUCUCCCUCCUAAGGAGAAGACUGCGGGUUCGAGUUCCGUACGGAACG, the yeast fitness worked out at 0.785.
As for GUUCCGCUGGCGUAAUGGUAACGCGUCUCCCUCCUAAGGAGAAGACUGCGGGUUCGAGUACCGUACGGAACG, the yeast fitness is 0.674.
On to GUUCCGCUGGCGUAAUGGUAACGCGUCUCCCUCCUAAGGAGAAGACUGCGGGUUCGAGUGCCGUACGGAACG, for which the yeast fitness was 0.583.
To GUUCCGCUGGCGUAAUGAUAAGGCGUCUCCCUCCUAAGGAGAAGACUGCGGGUUCGAGUCCUGUACGGAGCG belongs at most 0.5; to GUUCCGCUGGCGUAAUGGUAACGCAUCUCCCUCCUAAGGAGAAGACUGCGGGUUAGAGUCCCGUACGGAACG, at most 0.5; to GUUCCGCUGGCAUAAUGGUCGCGAGUAUCCCUCCUCAGGAGAAGACUGCGGGUUCGAGUCCCGUACGGAACG, at most 0.5.
In the case of GUUCCGCUGGCGUAAUGGUAACGCGUCUCCCUCCUAAAGAGAAGACUGCGGGUUCGACUCCCGUACGGAACG, the yeast fitness amounted to 0.648.
To GUUCCGCUGGCGUAAUGAUAAGGCGUCUCCCUCCUAAGGAGAAGACUGCGGGUUCGAGUCCCGUACGGAACG belongs 0.586; to GUUCCGCUGGCGUAAUGGUAACGCGUCUCCCUCCUAAGGAGAAGACUCCGGGUUCGAGUCCCGUACCGAACG, at most 0.5; to GUUCCGCUGGCGUAAUGGGAACGCGUCUCCCUCCUAAGGAGAAGACUGCGAGUUCGAGACCCGUAAGGAACG, at most 0.5.
To GUUCCGCUGACGUAAUGGUAACGGGUCUCCCUCUUAAGGAGAUGACUGCGGGUUCGAGUCCCGUACGGAACG belongs at most 0.5; to GUUCCGCUCGCGUAAUGGUGACGCGUCUCCCUCCUAAGGAAAAGACUGCGGGUUCGAGUCCCGUACGGAACG, at most 0.5.
To GUUCCGCUGACGUAAUGGAAACGCGUCUCCCUCCUAAGGAGAACACUGCGGGUUCGAGUCCCGUACCGAACG belongs at most 0.5; to GUUCCGCUGGCGUAAUGGUAACGCGUCUCCCUCCUAAGGAGAAGACUGCGGGUUCGAGUCCCGUACAGAACG, 0.863.
For the variant GUUCCGCUGGCGUAAUGGUAACGCGUCUCCCUCCUAAGGAGAAGACUGCGGGUUCGAGUCCCGUACUGAACG, the yeast fitness was determined as 0.847.
Turning to GUUCCGCUGGCGUAAUGCUAACGCGUCUCCCUCCUAAGGAGAAGACUGCGGGUUCGAGUCUCGUACGGAACG, the yeast fitness is at most 0.5.
For the variant GUUCCGCUGGCGUAAUGGUAACGCCUCUCCCUCCUAAGGAGGAGACUGCGGGUUCGAGUCCCGUACGGAACG, the yeast fitness was 0.567.
To GUUCCGCUGGCGUAAUGGUAACGCGUCUCCCUCCUAAGGAACAGACUGCCGGUUCGAGUCCUGUACGGAACG belongs at most 0.5; to GUUCCGCUGGCGUAAUGGUAACGCGUCUCCCUCCUAAGGAGAAGACUCCGGGUUCGAGUCCUGUACGGAACG, 0.548.
To GUUCCGCUGGCGUAAUGGUAACGCGCCUCCCUCCUAAGGAGAAGACUGUGGGUUCGAGUCCCGUACGGAACG belongs at most 0.5; to GUUCCGCUGGCGUAAUGGUAACGCGCCUCCCUCCUAAGGAGAAGACUGCGGGUUCGAGUCCCGUACGGAACG, 0.866.
